From ChEMBL document CHEMBL3877262, “Synthesis and antioxidant evaluation of desmethylxanthohumol analogs and their dimers” (Eur J Med Chem, 2017) come the findings set out here.

Active and inactive are the calls of the source. No cut-off for these calls is given here.

A word on the IC50: it is the concentration that inhibits the measured activity by half. The term EC50 denotes the concentration needed to bring the measured effect to its halfway point.

The species named for data set [1] is Rattus norvegicus. The data set can be described thus: Cytotoxicity against rat PC12 cells at 200 uM measured after 48 hrs by MTT assay. Format: toxicity, cell-based. Conditions: pc-12, 48 h.
For data set [2], the species on record is Rattus norvegicus. Kind of data set: Cytotoxicity against rat PC12 cells at 100 uM measured after 48 hrs by MTT assay. Format: toxicity, cell-based. Conditions: pc-12, 48 h. A general note: Formazan colour is commonly taken as a measure of viable cells.
The nature of data set [3]: Cytotoxicity against HUVEC measured after 48 hrs by MTT assay. The format is toxicity, cell-based. Particulars: human, HUVEC cells. In short, it runs like this:
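HUVECs were seeded at 5×10^3 cells/well for 24 h, then exposed to compounds dissolved in DMSO for 48 h. MTT (5 mg/ml) was added for 4 h, cells solubilized in DMSO and OD read at 490 nm. IC50 was derived from mean OD of triplicate tests.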

Data set [4] deals with PC-12. Kind of data set: Cytoprotective activity against H2O2-induced oxidative stress in rat PC12 cells assessed as necrotic cells at 10 uM pretreated for 0.5 hrs followed by H2O2 challenge measured after 2 hrs by Annexin-V-FITC/propidium iodide staining based flow cytometry (reference value: 2.4 %). Format: functional. (In general: Flow cytometry measures light scatter and fluorescence of single cells or particles in a stream.)

The subject of data set [5] is PC-12. The data set can be described thus: Cytoprotective activity against H2O2-induced oxidative stress in rat PC12 cells assessed as early apoptotic cells at 10 uM pretreated for 0.5 hrs followed by H2O2 challenge measured after 2 hrs by Annexin-V-FITC/propidium iodide staining based flow cytometry (reference value: 1.1 %). The format is functional.
Data set [6] in a line: Antioxidant activity assessed as ABTS radical scavenging activity measured after 10 mins by ABTS assay. The format is functional. In short, it runs like this:
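ABTS (10 mM in sodium acetate) oxidised with H2O2 and held 12 h in the dark. It was diluted to A650 0.70 and mixed with compound, shaken 30 s, and A650 read after 10 min. EC50 by nonlinear regression from three independent experiments.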

Data set [7] concerns PC-12. The data set can be described thus: Cytoprotective activity against H2O2-induced oxidative stress in rat PC12 cells assessed as late apoptotic cells at 10 uM pretreated for 0.5 hrs followed by H2O2 challenge measured after 2 hrs by Annexin-V-FITC/propidium iodide staining based flow cytometry (reference value: 2.3 %). Format: functional.
Data set [8] has as its system PC-12. Kind of data set: Cytoprotective activity against H2O2-induced oxidative stress in rat PC12 cells assessed as lactate dehydrogenase release at 10 uM pretreated for 30 mins followed by H2O2 challenge measured after 2 hrs by spectrophotometric method (reference value: 479.77 U/L). The format is functional.
Data set [9] relates to PC-12. The data set can be described thus: Cytoprotective activity against H2O2-induced oxidative stress in rat PC12 cells assessed as viable cells at 10 uM pretreated for 0.5 hrs followed by H2O2 challenge measured after 2 hrs by Annexin-V-FITC/propidium iodide staining based flow cytometry (reference value: 94.1 %). The format is functional. Particulars: read-out: Activity.

A short description of data set [10]: Antioxidant activity against H2O2-induced oxidative stress in rat PC12 cells assessed as GSH level per gram of protein at 10 uM pretreated for 0.5 hrs followed by H2O2 challenge measured after 2 hrs by GSH peroxidase assay (reference value: 59.93 umol). The format is functional, PC-12.
Data set [11] is described as follows: Antioxidant activity assessed as vitamin-c equivalent measured after 20 mins by FRAP assay. The format is functional.
Data set [12] in a line: Antioxidant activity against H2O2-induced oxidative stress in rat PC12 cells assessed as viable cells at 100 uM pretreated for 0.5 hrs followed by H2O2 challenge measured after 2 hrs by MTT assay (reference value: 25.47%). The format is functional. Particulars: PC-12, read-out: Activity.
The nature of data set [13]: Antioxidant activity against H2O2-induced oxidative stress in rat PC12 cells assessed as 8-OHdG level at 10 uM pretreated for 0.5 hrs followed by H2O2 challenge measured after 2 hrs (reference value: 123.97 ng/L). Format: functional, PC-12.
The subject of data set [14] is PC-12. Kind of data set: Cytoprotective activity against H2O2-induced oxidative stress in rat PC12 cells assessed as morphological changes at 10 uM pretreated for 0.5 hrs followed by H2O2 challenge measured after 2 hrs. The format is functional, cell-based. In short, it runs like this: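 PC12 cells were handled as in the H2O2/MTT model: compound at 10 µM for 0.5 h, then H2O2 (100 µM) for 2 h. Morphology (shrinkage, blebbing) was viewed at 200×. Control cells received medium with 0.1% DMSO only. Gallic acid (10 µM) was the positive control.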

In the case of `CC(C)=CCc1c(O)cc(O)c(C(=O)/C=C/c2ccc(O)cc2)c1O` [DEMETHYLXANTHOHUMOL], the Activity result in the data set filed under Rattus norvegicus [1] and in the data set listed under Rattus norvegicus [2] was “Toxic” each time. In data set [3], this molecule came in with an IC50 at 48 h of 18.9 µM.

Consider `O=C(O)c1cc(O)c(O)c(O)c1` [GALLIC ACID], for which the Activity in the data set on PC-12 [4] stood at 4.2%; in the data set on PC-12 [5], 0.5%; in the data set on PC-12 [7], 13.4%; with PC-12 [8], 326.59 U/L; in data set [10] it was 99.73 µmol; in data set [11], 531 mgequiv/mmol. The Activity in [13] was 85.7 ng/L. For the same molecule, the 50% effective concentration (EC50) in data set [6] is 0.35 µM. Moreover, the viability at 10 µM with PC-12 [9] is 81.9%. Besides, in [12], the viability at 100 µM turned out to be 88.9%.

As to `CC1(C)C=Cc2c(O)cc(O)c(C(=O)/C=C/c3cccc(O)c3O)c2O1`, the viability at 100 µM in data set [12] came out at 54.5%.

Regarding `CC1(C)C=Cc2c(O)c(Cc3c(O)c4c(c(C(=O)/C=C/c5cccc(O)c5O)c3O)OC(C)(C)C=C4)c(O)c(C(=O)/C=C/c3cccc(O)c3O)c2O1`, in [12], the viability at 100 µM came out at 77.5%.

For the molecule `CC1(C)C=Cc2c(O)cc(O)c(C(=O)/C=C/c3ccc(O)cc3O)c2O1`, the viability at 100 µM in data set [12] was 24.1%.

With `CC1(C)C=Cc2c(O)c(Cc3c(O)c4c(c(C(=O)/C=C/c5ccc(O)c(O)c5O)c3O)OC(C)(C)C=C4)c(O)c(C(=O)/C=C/c3ccc(O)c(O)c3O)c2O1`, the Activity in the data set with PC-12 [4] stood at 0.5%; with PC-12 [5], 1.1%; in the data set with PC-12 [7], 2.7%; with PC-12 [8] it was 251.45 U/L; in [10], 105.71 µmol; in [11], 648 mgequiv/mmol. Moreover, the Activity in [13] came out at 62.8 ng/L. In addition, the outcome in the data set on PC-12 [14] was Active. Further, the EC50 in data set [6] stood at 0.54 µM. The viability at 10 µM with PC-12 [9] was 95.6%. The viability at 100 µM in data set [12] was 85.2%.

As for `CC1(C)C=Cc2c(O)c(Cc3c(O)c4c(c(C(=O)/C=C/c5ccc(O)cc5O)c3O)OC(C)(C)C=C4)c(O)c(C(=O)/C=C/c3ccc(O)cc3O)c2O1`, the viability at 100 µM in [12] was 43.4%.

Turning to `CC1(C)C=Cc2c(O)cc(O)c(C(=O)/C=C/c3ccc(O)cc3)c2O1`, the Activity result in the data set filed under Rattus norvegicus [1] and in the data set filed under Rattus norvegicus [2] was “Toxic” throughout. The same molecule yielded an IC50 at 48 h in [3] of 41.1 µM. In addition, in [12], the viability at 100 µM was determined as 20.6%.

Turning to `CC1(C)C=Cc2c(O)cc(O)c(C(=O)/C=C/c3ccc(O)c(O)c3O)c2O1`, the viability at 100 µM in data set [12] worked out at 84%.

In the case of `CC1(C)C=Cc2c(O)c(Cc3c(O)c4c(c(C(=O)/C=C/c5ccc(O)cc5)c3O)OC(C)(C)C=C4)c(O)c(C(=O)/C=C/c3ccc(O)cc3)c2O1`, the viability at 100 µM in data set [12] is 44.9%.
